In ChEMBL document CHEMBL4513216, “Probing the Open Global Health Chemical Diversity Library for Multistage-Active Starting Points for Next-Generation Antimalarials” (ACS Infect Dis, 2020):

Test: Toxicity liver stage against HepG2, at 10uM
Format: cell-based
Parameters: test concentration 10 uM, cell line HepG2-A16-CD81EGFP
Settings: human, HepG2-A16-CD81EGFP cells; read-out: INHIBITION
How it was run: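 Uninfected HepG2-A16-CD81EGFP cells, 3 × 10^3 per well, 1536-well, plated on prespotted compound at 10 μM final, parasite-free screening media added to match infected plates; puromycin 10 μM positive, DMSO 0.5% negative; run in parallel with 48 h PbLuc assay at 37 °C, 5% CO2; viability by CellTiter-Glo luminescence, normalized to controls.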

SMILES | cytotoxicity at 10 µM
CCOC(=O)CNC(=O)c1cccnc1Oc1ccc(Cl)cc1 | 1.63%
Cc1nc(N2CCN(C)CC2)ncc1C(=O)N1CCN(C)CC1 | 3.85%
COc1ccc(C(=O)N2CC(=O)N(C3CCC3)CC(O)C2)cc1OC (stereo not given) | 4.35%
Cc1ccc(C)c(S(=O)(=O)NCCNc2ccc(-n3cccc3)nn2)c1 | 1.77%
CCn1cc2c(n1)C(COCC1CC1)CN(C(=O)c1cnoc1C)C2 (stereo not given) | 17.5%
N#Cc1cccc(N2CCOCC3(CCCN(C(=O)NC4CC4)C3)C2)c1 (stereo not given) | 14.1%
CN(C)CC(=O)N1CCc2ncnc(-c3ccoc3)c2CC1 | -7.36%
O=C(NCCc1ccccc1)N1CC[C@@H]2CNS(=O)(=O)[C@@H]2CC1 | -5.12%
O=C(c1cc2c(s1)CCN2C(=O)C1CC1)N1CCCC1 | 2.62%
Cc1nnc([C@@H]2CC[C@@H]3[C@@H](CCN3C3CCC3)O2)o1 | 8.19%
Cc1nnc([C@@]23CCO[C@@H]2CCN(S(C)(=O)=O)C3)o1 | 9.16%
Cc1ccc(CN2CC[C@H]3OCC[C@@]3(C(=O)N3CCCO3)C2)s1 | 2.08%
O=C(Cc1ccc2c(c1)OCC2)Nc1nn[nH]n1 | 0.548%
CN(CC1CC1)c1ccc2ccc(C(=O)NCCN3CCOCC3)cn12 | 5.57%
CC(C)CN1CCC2(CCN(Cc3ccsc3)CC2)C1=O | 5.24%
Cc1nc([C@@H]2C[C@@H]3CCN(C(=O)c4occc4C)C[C@H]3O2)no1 | -1.04%
CCn1ccc(NC(=O)CN2C(=O)C(C)(C)c3ccccc32)n1 | -16.9%
CCC(c1ccccc1)c1nn2c(CN(CC)CC)nnc2s1 (stereo not given) | 7.79%
CN1CCc2nc(C3CCCN(S(=O)(=O)N4CCCC4)C3)ncc2C1 (stereo not given) | 2.4%
CC1(c2ncc(CN3CCN(c4ncccn4)CC3)cn2)CCCCO1 (stereo not given) | 1.16%
c1cnc(Nc2ccc(C3CCCCN3Cc3ccncc3)cn2)nc1 (stereo not given) | -1.57%
CCNC(=O)C1(Cc2cc(-c3ccc(C)cc3)no2)CCCN(C)C1 (stereo not given) | 7.9%

SMILES | cytotoxicity at 10 µM
CNC(=O)C1CN(c2ccnc(C)n2)CCN(C2CCOCC2)C1 (stereo not given) | -0.762%
COCC(=O)N1CCCCC1c1nc(C)c2c(n1)N(CC1CC1)C(=O)C2 (stereo not given) | 10.5%
O=C(O)c1ccccc1-n1cnc(CN2CCCc3ccccc32)c1 | 6.58%
CN(C)C(=O)Cn1c(C2CC2)c(CN2CCSCC2)c2cccnc21 | 4.06%
Cc1cc(-c2c[nH]nc2C2CCCCN2C(=O)c2ccccc2)on1 (stereo not given) | 7.9%
Nc1nccc(C2CCCN(CC3CC3)C2)n1 (stereo not given) | 0.631%
Cn1cc(CN2CCOC(c3nccnc3-c3cccc(F)c3)C2)cn1 (stereo not given) | 8.12%
c1cnc(N2CCC(c3cc4cccnc4[nH]3)CC2)nc1 | -7.28%
COCCC(=O)N1CCCC1c1nc(O)cc(C(C)C)n1 (stereo not given) | -26.4%
CC(C)c1cc(O)nc(C2CCCN2C(=O)C(C)(C)C)n1 (stereo not given) | -17.8%
OCCN1CCC(c2cncc(-c3cccc(Cl)c3)n2)CC1 | -31.7%
Cc1cc(CN2CCC(O)(Cn3ccc4ncccc43)CC2)c(C)s1 | -16.1%
Cc1cc(C2CCCN(C(=O)c3cccnc3)C2)ccn1 (stereo not given) | -21.3%
CC(C)(C)C(=O)N1CCC(c2nc(O)cc(-c3ccccn3)n2)CC1 | -1.13%
CN(Cc1ccc(F)cc1)CC1(O)CCN(C(=O)c2ccccc2)C1 (stereo not given) | -1.7%
Oc1nc(N2CCOCC2)nc2c1CCN(Cc1cccnc1)CC2 | -3.71%
CCn1cc(CNC(C)c2noc(-c3ccc(Cl)cc3)n2)cn1 (stereo not given) | 3.63%
Cn1ccc(CS(=O)(=O)Cc2cccc(F)c2)cc1=O | 6.83%
Cc1ncc(C(=O)N2CCCC2c2c(C)nn(C)c2C)s1 (stereo not given) | 1.51%
CCC(C)(C)N(C)CCOc1cccc(S(C)(=O)=O)c1 | -8.42%
CCN1CCN2CCCN(S(=O)(=O)c3ccc(S(C)(=O)=O)cc3)C2C1=O (stereo not given) | 5.36%
Cc1noc(CCCC(=O)NCC(c2ccco2)N2CCCC2)n1 (stereo not given) | -0.363%

SMILES | cytotoxicity at 10 µM
Cc1cnn(CCC(=O)NS(=O)(=O)N2CCCc3ccccc32)c1 | 9.73%
Cc1cc(C(=O)OCC2CCCN2C(N)=O)c(C)o1 (stereo not given) | 6.72%
O=C(Cc1ccc2c(c1)CCO2)Nc1ccc(-n2cncn2)nc1 | 3.62%
COC(=O)C1CN(Cc2ccccc2C(C)(C)C#N)CCO1 (stereo not given) | -1.78%
Cc1cnc(CN(C)C2CCN(Cc3cnc(C)s3)C2)o1 (stereo not given) | -0.0499%
Cc1cnn(CCNCC(O)c2ccc(C(F)(F)F)cc2)c1 (stereo not given) | 4.48%
CC(C)Oc1ncc(C(=O)N2CCCC(C(=O)O)C2)cc1Cl (stereo not given) | -6.94%
O=C(CN1CCCCC1Cn1cncn1)Nc1ccncc1 (stereo not given) | 11.2%
c1cncc(CN(Cc2ccc(-n3ccnc3)cc2)CC2CCCO2)c1 (stereo not given) | -0.242%
Cc1cnn(CC2CCCN2C(=O)c2ccc3c(c2)nnn3C)c1 (stereo not given) | 18.4%
Cc1noc(C(C)Nc2ccc(N3CCOCC3)cc2C)n1 (stereo not given) | -3.92%
CC(NCC1CCN(CCO)CC1)c1ccc(Cl)cc1 (stereo not given) | -9.12%
Cc1nnc(CN(C)CCCOc2ccc(Cl)cc2)o1 | -1.69%
Cn1nc(Br)c2c(NCCSCCCO)ncnc21 | 14.5%
O=C(c1ccc(=O)[nH]n1)N(CCO)Cc1cc(Br)ccc1F | 7.56%
COc1ccc(OC)c(-n2nnnc2SCC2CCCN(C)C2)c1 (stereo not given) | 1.28%
CC(Cc1cccc(F)c1)NCc1cnc(N2CCN(C)CC2)nc1 (stereo not given) | -5.44%
N#Cc1ccc(F)c(CN2CCNC(=O)C2c2cccs2)c1 (stereo not given) | 11.5%
COc1ccc(C)cc1CN(C)CCCNS(C)(=O)=O | -43.2%
CC(C)CC(C)NCCCN1CCCN(C)CC1 (stereo not given) | 24.7%
CC(C)CNC(=O)Nc1ccc(CN2CCOC2=O)cc1 | 10.2%
CCOCC1CN(S(=O)(=O)Cc2ccccc2)Cc2nccn2C1 (stereo not given) | -105%

SMILES | cytotoxicity at 10 µM
CCC1=N[C@@]2(CC[C@@H]3CN(CC)C[C@@H]32)C(=O)N1C | -102%
CSCc1noc(CNC(=O)C2CCN(C(=O)C3CC3)CC2)n1 | 11.5%
Cc1ccc(N2CCCN(CC3CC3)C(C(C)C)C2)nn1 (stereo not given) | 13.3%
CCCNc1ncc(C2CC(=O)NCc3nc4ccccn4c32)cn1 (stereo not given) | -3.69%
COCC(=O)N1CC[C@]2(O)CCN(Cc3cccnc3OC)C[C@@H]2C1 | 8.72%
Cc1cc(NC(C)Cc2cccnc2)n2nccc2n1 (stereo not given) | 3.01%
C=C(C)COc1cccc(CN(C)C(C)c2ccncn2)c1 (stereo not given) | -47.6%
CCCc1ccc(C(=O)N2CCc3c(nc(N(C)C)[nH]c3=O)C2)cc1 | 8.7%
CCc1cc(NC2CCS(=O)(=O)CC2)nc(N2CCCCC2)n1 | -15.8%
CN1CCCC(CCC(=O)N2CCc3[nH]c(-c4ccccc4)nc3C2)C1 (stereo not given) | -4.13%
CCc1cc(N(C)CCc2c(C)n[nH]c2C)ncn1 | -4.45%
COc1cccc(OCC2CCCN(C(=O)c3ccc(N)nc3)C2)c1 (stereo not given) | 3.37%
O=C(CCn1cnnn1)N1CCCC(CO)(CCCc2ccccc2)C1 (stereo not given) | 2.74%
CC(C)c1cc(=O)[nH]c(-c2ccccc2CN2CCCCCC2)n1 | -2.1%
COc1ccc(F)c(-c2cc(C)nc(N)n2)c1 | 5.47%
COC(=O)c1cc(C)nc(N2CCN(Cc3cc(C(C)C)no3)CC2)n1 | 3.29%
OCCn1ncc2c1CN(CC1CCOc3ccccc3C1)C2 (stereo not given) | -5.35%
Cc1nccn1Cc1nnc(C2CCCN(Cc3cccnc3)C2)n1C (stereo not given) | -6.15%
O=C(O)c1cc(S(=O)(=O)N2CCOc3ccccc32)cc(Cl)c1Cl | -4.36%
COc1cc(C)nc(N2CCN(C(=O)COCC3CC3)CC2)n1 | -5.92%
O=C(O)c1c[nH]c2cc(NS(=O)(=O)c3cccc(Cl)c3F)ccc12 | -10.5%
Cc1ccc(C(=O)N2CCN(CCC(C)(C)C)CC2)c(=O)[nH]1 | -6.95%

SMILES | cytotoxicity at 10 µM
NC(=O)CC1CCN(C(=O)CCOc2ccc(Cl)cc2)CC1 | -7.98%
CCCNC(=O)CN1CCN(Cc2csc(C(C)(C)C)n2)CC1 | -7.88%
COc1cccc(Nc2nc(C3CCNCC3)c3sc(C)c(C)n23)c1 | 4.24%
COc1ccc(C(CNS(=O)(=O)c2cn(C)nc2C)N2CCCC2)cc1 (stereo not given) | 4.11%
Cc1cccc(CS(=O)(=O)c2nnc([C@@H](N)Cc3ccccc3)o2)c1 | 7.09%
COCCN1CCC2(CC1)CN(CCn1cccn1)C(=O)CO2 | 7.22%
CCCS(=O)(=O)N1CCn2cc(CNc3ccccn3)nc2C1 | 9.1%
COCCN1CCC12CCN(C(=O)Cc1cccs1)C2 (stereo not given) | 7.89%
O=C(c1cscn1)N1CCc2ncc(CN3CCCC3)n2CC1 | -111%
c1cnc(N2CCO[C@H]3CN(Cc4csnn4)C[C@H]32)cn1 | 4.23%
CC(C)N1CCC2(CCCN(C(=O)c3cncn3C)C2)CC1 | -0.0499%
O=C(c1cnccn1)N1CC2(CCN(Cc3ccsc3)C2)C1 | -4.23%
CC(C)N(C)C[C@H]1OC[C@@H]2CCN(Cc3cccc(C#N)c3)C[C@@H]21 | 9.28%
CN1CCC2(CCN(CC3CC3)CC2)C1=O | 10.9%
c1csc(CN2CCC3(CC2)CCN(CC2CC2)CC3)n1 | 3.17%
CN1CCCn2c(nc(CNS(=O)(=O)C3CC3)cc2=O)C1 | 5.92%
Cc1cccc(C(=O)N2C[C@@H]3CCN(c4cccnc4)C[C@@H]3C2)c1 | 3.76%
Clc1ccccc1CN1CCc2nc(C3CCNCC3)ncc2C1 | -36.6%
CN(C)CCOCc1ncn2c1CN(c1ncc(F)cn1)CCC2 | 15%
COCCN1CCN(Cc2ccco2)Cc2ccc(C)nc21 | 0.657%
c1cnc(N2CCOCC3(CCCN(Cc4cc[nH]n4)C3)C2)nc1 (stereo not given) | 3.35%
COc1ccc(F)cc1C(=O)N1C[C@H]2CC(OC)C[C@H]2C1 (stereo not given in full) | -2.19%
